In BindingDB's records for doi:10.1021/jm0301484 (Organix, 2003):
“And” between values parts separate entries of the source, which are not always exact repeats. Equal entries are not always repeated.

How the values were obtained:
[1] = target: Sodium-dependent serotonin transporter; test: In vitro affinity for serotonin transporter in Rhesus (Macaca mulatta) or Cynomolgus (Macaca fasicularis) monkey striata using [3H]citalopram displacement.
Method in brief: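 Cynomolgus or rhesus caudate-putamen homogenised in ice-cold 50 mM Tris-HCl, pH 7.4, and washed by centrifugation. Membranes (4 mg original wet weight/mL) were incubated with 1 nM [3H]citalopram and a range of test drug concentrations in buffer with 100 mM NaCl, 2 h at 0–4 °C.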

[2] = target: Sodium-dependent dopamine transporter; test: In vitro affinity for dopamine transporter in Rhesus (Macaca mulatta) or Cynomolgus (Macaca fasicularis) monkey striata using [3H]WIN-35428 displacement.
Method in brief: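 Caudate-putamen membranes homogenized in ice-cold 50 mM Tris-HCl pH 7.4 and washed by centrifugation. Competition with fixed [3H]WIN 35,428 (0.3 nM) at 4 mg original wet tissue/mL in 50 mM Tris-HCl with 100 mM NaCl. Incubated 2 h at 0-4 °C, filtered on GF/B presoaked in 0.1% BSA, scintillation counting. Triplicate, 2-3 brains; IC50.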

| Compound | IC50 [1] | IC50 [2] |
| --- | --- | --- |
| COC(=O)C1C(c2ccc(Cl)c(Cl)c2)CC2CCC1N2CCC[N+]12CC[S][Re]13(=[O])[S]CC[N]3C(=O)C2 (stereo not drawn) [[N-[2-[(3'-N'-Propyl-3''beta-(3,4-dichlorophenyl)tropane-2''beta-carboxylic acid methyl ester)(2-mercaptoethyl)amino]acetyl]-2-aminoethanethiolato]rhenium(V) oxide] | 639 nM | – |
| COC(=O)C1C(c2ccc3ccccc3c2)CC2CCC1N2CCCN1CC[S][Re]2(=[O])[S]CC[N]2C(=O)C1 (configuration not stated) [O-2130] | 120 nM | 4 nM and 3.64 nM |
| CCC(=O)C1C(c2ccc(F)cc2)CC2CCC1N2CCCN1CC[S][Re]2(=[O])[S]CC[N]2C(=O)C1 [(1R,12S) -N-[ (2-( (3'-N-propyl-3''alpha-(4-fluorophenyl)tropane-2''beta-propionyl) (2-mercaptoethyl)amino) -2-aminoethanethiolato]rhenium(v)oxide] | – | 3 nM and 5.9 nM and 1.5 nM |
| CCC(=O)C1=C(c2ccc(Cl)c(Cl)c2)CC2CCC1N2CCCN1CC[S][Re]2(=[O])[S]CC[N]2C(=O)C1 (stereo not drawn) [N-[ (2-( (3'-N-propyl-(1''R) -3''-(3,4-dichlorophenyl)trop-2''-ene-2''--1-propanoyl) (2-mercaptoethyl)amino)acetyl) -2-aminoethanethiolato)rhenium(V) oxide] | 2000 nM | 1200 nM |
| COC(=O)C1=C(c2ccc(Cl)c(Cl)c2)CC2CCC1N2CCCN1CC[S][Re]2(=[O])[S]CC[N]2C(=O)C1 (stereo not drawn) [N-[ (2-( (3'-N-propyl-(1''R) -3''-(3,4-dichlorophenyl)trop-2''-ene-2''--carbomethoxy) (2-mercaptoethyl)amino)acetyl) -2-aminoethanethiolato)rhenium(V) oxide] | 1690 nM | 60 nM |
| CCC(=O)C1=C(c2ccc(F)cc2)CC2CCC1N2CCCN1CC[S][Re]2(=[O])[S]CC[N]2C(=O)C1 (stereo not drawn) [N-[ (2-( (3'-N-propyl-(1''R) -3''-(4-flurophenyl)trop-2''-ene-2''--1-propanoyl) (2-mercaptoethyl)amino)acetyl) -2-aminoethanethiolato)rhenium(V) oxide] | 2100 nM | 660 nM |
| COC(=O)C1C(c2ccc(F)cc2)CC2CCC1N2CCCN1CC[S][Re]2(=[O])[S]CC[N]2C(=O)C1 (stereo not drawn) [Diastereiosomer of [N-[2-[(3'-N'-Propyl-3''beta-(4-fluorophenyl)tropane-2''beta-carboxylic acid methyl ester)(2-mercaptoethyl)amino]acetyl]-2-aminoethanethiolato]rhenium(V) oxide] | – | 3.8 nM and 2.9 nM |
| COC(=O)C1=C(c2ccc3ccccc3c2)CC2CCC1N2CCCN1CC[S][Re]2(=[O])[S]CC[N]2C(=O)C1 (configuration not stated) [O-1185] | 964 nM | 63.4 nM |
| COC(=O)C1=C(c2ccc(F)cc2)CC2CCC1N2CCCN1CC[S][Re]2(=[O])[S]CC[N]2C(=O)C1 (stereo not drawn) [N-[ (2-( (3'-N-propyl-(1''R) -3''beta-(4-fluorophenyl)trop-2''-ene-2''--carbomethoxy) (2-mercaptoethyl)amino)acetyl) -2-aminoethanethiolato)rhenium(V) oxide] | 4000 nM | 3500 nM |
| CCC(=O)C1C(c2ccc(Cl)c(Cl)c2)CC2CCC1N2CCCN1CC[S][Re]2(=[O])[S]CC[N]2C(=O)C1 (stereo not drawn) [N-[ (2-( (3'-N-propyl-(1''R) -3''beta-(3,4-dichlorophenyl)tropane-2''-beta-1-propanoyl) (2-mercaptoethyl)amino)acetyl) -2-aminoethanethiolato)rhenium(V) oxide] | 337 nM | 5 nM and 5.3 nM |
